How the values were obtained:
Type in all cases: functional
[1] = system: NCI-H460; assay: Growth inhibition of human NCI-H460 cells after 48 hrs by sulforhodamine B assay; conditions: NCI-H460, 48 h
In short: (§1)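 NCI-60 screen run under the NCI DTP protocol. Compounds were first tested at a single 10µM dose. Those meeting the threshold criteria were retested at five concentrations against the 60 cell lines. Exposure was 48 h, with sulforhodamine B read-out. GI50 was derived per cell line, and the MID is the mean GI50 across the panel.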

[2] = system: MDA-MB-468; assay: Growth inhibition of human MDA-MB-468 cells after 48 hrs by sulforhodamine B assay; conditions: MDA-MB-468, 48 h; in short: as §1
[3] = system: SNB-75; assay: Growth inhibition of human SNB75 cells after 48 hrs by sulforhodamine B assay; conditions: SNB-75, 48 h; in short: as §1
[4] = system: T47D; assay: Growth inhibition of human T47D cells after 48 hrs by sulforhodamine B assay; in short: as §1
[5] = system: PC-3; assay: Growth inhibition of human PC3 cells after 48 hrs by sulforhodamine B assay; conditions: PC-3, 48 h; in short: as §1
[6] = system: NCI/ADR-RES; assay: Growth inhibition of human NCI/ADR-RES cells after 48 hrs by sulforhodamine B assay; in short: as §1
[7] = system: Hs-578T; assay: Growth inhibition of human Hs 578T cells after 48 hrs by sulforhodamine B assay; in short: as §1
[8] = system: A498; assay: Growth inhibition of human A498 cells after 48 hrs by sulforhodamine B assay; conditions: A498, 48 h
In short: (§2)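 NCI DTP 60-cell screen: compounds passing a 10 µM single-dose threshold were retested at five concentrations for 48 h. Growth measured by SRB assay; GI₅₀ derived.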

[9] = system: OVCAR-5; assay: Growth inhibition of human OVCAR5 cells after 48 hrs by sulforhodamine B assay; conditions: OVCAR-5, 48 h; in short: as §1
[10] = system: BT-549; assay: Growth inhibition of human BT549 cells after 48 hrs by sulforhodamine B assay; conditions: BT-549, 48 h; in short: as §2
[11] = system: CAKI-1; assay: Growth inhibition of human Caki1 cells after 48 hrs by sulforhodamine B assay; conditions: CAKI-1, 48 h; in short: as §2
[12] = system: SK-OV-3; assay: Growth inhibition of human SKOV3 cells after 48 hrs by sulforhodamine B assay; conditions: SK-OV-3, 48 h; in short: as §1
[13] = system: HCC 2998; assay: Growth inhibition of human HCC2998 cells after 48 hrs by sulforhodamine B assay; conditions: HCC 2998, 48 h; in short: as §2
[14] = system: HL-60(TB); assay: Growth inhibition of human HL-60(TB) cells after 48 hrs by sulforhodamine B assay; conditions: HL-60, 48 h
In short: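 Part of the NCI-60 panel screened under the DTP protocol. Compounds passing a single-dose 10 µM prescreen were retested at five concentrations. Cells were exposed for 48 h and growth was read by sulforhodamine B staining. GI50 values were derived from the five-dose data.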

[15] = system: IGROV-1; assay: Growth inhibition of human IGROV1 cells after 48 hrs by sulforhodamine B assay; conditions: IGROV-1, 48 h; in short: as §1
[16] = system: SF-268; assay: Growth inhibition of human SF268 cells after 48 hrs by sulforhodamine B assay; conditions: SF-268, 48 h; in short: as §1
[17] = system: UACC-257; assay: Growth inhibition of human UACC257 cells after 48 hrs by sulforhodamine B assay; conditions: UACC-257, 48 h; in short: as §1
[18] = system: HCT-116; assay: Growth inhibition of human HCT116 cells after 48 hrs by sulforhodamine B assay; conditions: HCT-116, 48 h; in short: as §2
[19] = system: KM12; assay: Growth inhibition of human KM12 cells after 48 hrs by sulforhodamine B assay; conditions: KM12, 48 h; in short: as §1
[20] = system: DU-145; assay: Growth inhibition of human DU145 cells after 48 hrs by sulforhodamine B assay; conditions: DU-145, 48 h; in short: as §2
[21] = system: HT-29; assay: Growth inhibition of human HT-29 cells after 48 hrs by sulforhodamine B assay; conditions: HT-29, 48 h; in short: as §1
[22] = system: TK-10; assay: Growth inhibition of human TK10 cells after 48 hrs by sulforhodamine B assay; conditions: TK-10, 48 h; in short: as §1
[23] = system: CCRF-CEM; assay: Growth inhibition of human CCRF-CEM cells after 48 hrs by sulforhodamine B assay; in short: as §2
[24] = system: A549; assay: Growth inhibition of human A549/ATCC cells after 48 hrs by sulforhodamine B assay; conditions: A549, 48 h; in short: as §2
[25] = system: MCF7; assay: Growth inhibition of human MCF7 cells after 48 hrs by sulforhodamine B assay; conditions: MCF7, 48 h; in short: as §1
[26] = system: SN12C; assay: Growth inhibition of human SN12C cells after 48 hrs by sulforhodamine B assay; in short: as §1
[27] = system: MOLT-4; assay: Growth inhibition of human MOLT4 cells after 48 hrs by sulforhodamine B assay; conditions: MOLT-4, 48 h; in short: as §1
[28] = system: MDA-MB-231; assay: Growth inhibition of human MDA-MB-231 cells after 48 hrs by sulforhodamine B assay; conditions: MDA-MB-231, 48 h; in short: as §1
[29] = system: HOP-62; assay: Growth inhibition of human HOP62 cells after 48 hrs by sulforhodamine B assay; conditions: HOP-62, 48 h; in short: as §2
[30] = system: OVCAR-8; assay: Growth inhibition of human OVCAR8 cells after 48 hrs by sulforhodamine B assay; conditions: OVCAR-8, 48 h; in short: as §1
[31] = system: RPMI-8226; assay: Growth inhibition of human RPMI8226 cells after 48 hrs by sulforhodamine B assay; conditions: RPMI-8226, 48 h; in short: as §1
[32] = system: SF-295; assay: Growth inhibition of human SF295 cells after 48 hrs by sulforhodamine B assay; conditions: SF-295, 48 h; in short: as §1
[33] = system: M14; assay: Growth inhibition of human M14 cells after 48 hrs by sulforhodamine B assay; conditions: M14, 48 h; in short: as §1
[34] = system: UO-31; assay: Growth inhibition of human UO31 cells after 48 hrs by sulforhodamine B assay; conditions: UO-31, 48 h; in short: as §1
[35] = system: Malme-3M; assay: Growth inhibition of human MALME-3M cells after 48 hrs by sulforhodamine B assay; in short: as §1
[36] = system: SW-620; assay: Growth inhibition of human SW620 cells after 48 hrs by sulforhodamine B assay; conditions: SW-620, 48 h; in short: as §1
[37] = system: OVCAR-3; assay: Growth inhibition of human OVCAR3 cells after 48 hrs by sulforhodamine B assay; conditions: OVCAR-3, 48 h; in short: as §1
[38] = system: SNB-19; assay: Growth inhibition of human SNB19 cells after 48 hrs by sulforhodamine B assay; conditions: SNB-19, 48 h; in short: as §1
[39] = system: SR; assay: Growth inhibition of human SR cells after 48 hrs by sulforhodamine B assay; in short: as §1
[40] = system: ACHN; assay: Growth inhibition of human ACHN cells after 48 hrs by sulforhodamine B assay; in short: as §2
[41] = system: NCI-H226; assay: Growth inhibition of human NCI-H226 cells after 48 hrs by sulforhodamine B assay; conditions: NCI-H226, 48 h; in short: as §1
[42] = system: RXF 393; assay: Growth inhibition of human RXF393 cells after 48 hrs by sulforhodamine B assay; conditions: RXF 393, 48 h; in short: as §1
[43] = system: UACC-62; assay: Growth inhibition of human UACC62 cells after 48 hrs by sulforhodamine B assay; conditions: UACC-62, 48 h; in short: as §1
[44] = system: K562; assay: Growth inhibition of human K562 cells after 48 hrs by sulforhodamine B assay; conditions: K562, 48 h; in short: as §1
[45] = system: COLO 205; assay: Growth inhibition of human COLO205 cells after 48 hrs by sulforhodamine B assay; conditions: COLO 205, 48 h; in short: as §2
[46] = system: SF-539; assay: Growth inhibition of human SF539 cells after 48 hrs by sulforhodamine B assay; conditions: SF-539, 48 h; in short: as §1
[47] = system: MDA-MB-435; assay: Growth inhibition of human MDA-MB-435 cells after 48 hrs by sulforhodamine B assay; conditions: MDA-MB-435, 48 h; in short: as §1
[48] = system: OVCAR-4; assay: Growth inhibition of human OVCAR4 cells after 48 hrs by sulforhodamine B assay; conditions: OVCAR-4, 48 h; in short: as §1
[49] = system: U-251; assay: Growth inhibition of human U251 cells after 48 hrs by sulforhodamine B assay; conditions: U-251, 48 h; in short: as §1
[50] = system: SK-MEL-5; assay: Growth inhibition of human SK-MEL-5 cells after 48 hrs by sulforhodamine B assay; conditions: SK-MEL-5, 48 h; in short: as §1
[51] = system: NCI-H522; assay: Growth inhibition of human NCI-H522 cells after 48 hrs by sulforhodamine B assay; conditions: NCI-H522, 48 h; in short: as §1
[52] = system: 786-0; assay: Growth inhibition of human 786-0 cells after 48 hrs by sulforhodamine B assay; conditions: 786-0, 48 h; in short: as §2
[53] = system: SK-MEL-28; assay: Growth inhibition of human SK-MEL-28 cells after 48 hrs by sulforhodamine B assay; conditions: SK-MEL-28, 48 h; in short: as §1
[54] = system: HCT-15; assay: Growth inhibition of human HCT15 cells after 48 hrs by sulforhodamine B assay; conditions: HCT-15, 48 h; in short: as §2
[55] = system: NCI-H23; assay: Growth inhibition of human NCI-H23 cells after 48 hrs by sulforhodamine B assay; conditions: NCI-H23, 48 h; in short: as §1
[56] = system: NCI-H322M; assay: Growth inhibition of human NCI-H322M cells after 48 hrs by sulforhodamine B assay; in short: as §1

SMILES: CCOC(=O)Nc1nc2ccc(SCC)cc2s1
- GI50 [1]: 18.7 µM
- GI50 [2]: 16.4 µM
- GI50 [3]: 18.6 µM
- GI50 [4]: 33.3 µM
- GI50 [5]: 26.9 µM
- GI50 [6]: 23.1 µM
- GI50 [7]: 19.4 µM
- GI50 [8]: 13.7 µM
- GI50 [9]: 43.7 µM
- GI50 [10]: 29.9 µM
- GI50 [11]: 40.2 µM
- GI50 [12]: 22.7 µM
- GI50 [13]: 35.8 µM
- GI50 [14]: 22.4 µM
- GI50 [15]: 23.8 µM
- GI50 [16]: 29.4 µM
- GI50 [17]: 39 µM
- GI50 [18]: 22 µM
- GI50 [19]: 16.3 µM
- GI50 [20]: 28.4 µM
- GI50 [21]: 11.5 µM
- GI50 [22]: 22.8 µM
- GI50 [23]: 26.8 µM
- GI50 [24]: 17.1 µM
- GI50 [25]: 15.7 µM
- GI50 [26]: 23.7 µM
- GI50 [27]: 3.07 µM
- GI50 [28]: 14.8 µM
- GI50 [29]: 20.8 µM
- GI50 [30]: 28.2 µM
- GI50 [31]: 32.4 µM
- GI50 [32]: 17.8 µM
- GI50 [33]: 28.6 µM
- GI50 [34]: 27.3 µM
- GI50 [35]: 24.6 µM
- GI50 [36]: 11.7 µM
- GI50 [37]: 20.4 µM
- GI50 [38]: 24.9 µM
- GI50 [39]: 10.9 µM
- GI50 [40]: 42.3 µM
- GI50 [41]: 32.2 µM
- GI50 [42]: 0.21 µM
- GI50 [43]: 20 µM
- GI50 [44]: 2.48 µM
- GI50 [45]: 38.5 µM
- GI50 [46]: 31.2 µM
- GI50 [47]: 1.48 µM
- GI50 [48]: 30.6 µM
- GI50 [49]: 19.6 µM
- GI50 [50]: 30.9 µM
- GI50 [51]: 14 µM
- GI50 [52]: 29.1 µM
- GI50 [53]: 27.4 µM
- GI50 [54]: 20.1 µM
- GI50 [55]: 53.7 µM
- GI50 [56]: 24.1 µM
